Experiment [1] concerns clinical E. coli strain UTI89. Nature of the experiment: Hemagglutination inhibition. Format: cell-based, Escherichia coli.
Experiment [2] has as its system UTI89KAN (UPEC). Nature of the experiment: Treatment of chronic urinary tract infection in mice. Format: in vivo, C3H/HeN female mice. As to conditions: chronic UTI. In outline: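 Female C3H/HeN mice were infected transurethrally with 1–2 × 10^8 UTI89KAN. Urine titers were taken on day 12, and mice with ≥10^5 were counted as chronic. At 2 weeks they received oral test compound (25 or 50 mg/kg) in 100 μL 10% cyclodextrin. Bladders were harvested at set times after dosing and plated on kanamycin LB. Geometric means; Mann–Whitney versus vehicle or 0 h.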

Experiment [3] concerns UTI89KAN (UPEC). Nature of the experiment: Prophylactic treatment of acute urinary tract infection in mice. As to conditions: 25 mg/kg PO 30 min prior to UPEC infection, bacterial titers 6 h postinfection. The class given is in vivo, C3H/HeN female mice. In outline: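 6–8-week female C3H/HeN mice were dosed orally with 25 mg/kg test compound in 10% cyclodextrin. After 30 min they were inoculated transurethrally under isoflurane with 1–2 × 10^7 UTI89KAN (grown 2 × 24 h static in LB, 37 °C; washed, in PBS). At 6 h, bladders were homogenised and plated on LB + 50 μg/mL kanamycin. Geometric means from ≥2 experiments; Mann–Whitney versus vehicle.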

Experiment [4] has as its target FimH lectin domain (FimHL) (Escherichia coli, UniProt P08191). Put plainly: Differential scanning fluorimetry. The class given is binding. The conditions noted are these: isothermal shift melting point assay. In short, it runs like this: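 FimH lectin domain (FimHL) at 10 μM, heated with or without 100 μM mannoside. Melting temperature measured by differential scanning fluorimetry. Value is the shift in melting temperature relative to protein without mannoside.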
(In general: In DSF a fluorescence change marks the thermal transition of the protein.)

The mark [5] stands for this setting: 25 mg/kg oral, 12 h post treatment.

Chain of FimH lectin domain (FimHL) (P08191 22-179): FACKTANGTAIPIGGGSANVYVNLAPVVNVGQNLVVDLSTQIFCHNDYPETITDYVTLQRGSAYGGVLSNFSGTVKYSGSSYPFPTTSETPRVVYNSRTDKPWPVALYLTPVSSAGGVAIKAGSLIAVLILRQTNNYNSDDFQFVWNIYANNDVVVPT

`CNC(=O)c1cccc(-c2ccc([C@H](O)[C@H]3O[C@H](CO)[C@@H](O)[C@H](O)[C@@H]3O)cc2)c1` [6S, 4′-[(α-D-Mannopyranosyl)-(S)-hydroxymethyl]-N-methyl-[1,1′biphenyl]-3-carboxamide]: the “fold less potency in the HA assay than 5” value in experiment [1] (comparator 5) was determined as 25 fold.

As to `CNC(=O)c1cccc(-c2ccc([C@@H](O)[C@H]3O[C@H](CO)[C@@H](O)[C@H](O)[C@@H]3O)c(C)c2)c1` [21R, 4′-[(α-D-Mannopyranosyl)-(R)-hydroxymethyl]-N,3′-dimethyl-[1,1′biphenyl]-3-carboxamide], in the experiment with UTI89KAN (UPEC) [2] (setting [5]), the “bladder burdens relative to untreated mice” value was “three logs lower”; the “change in bladder burdens compared to vehicle” value (shortened to “change in bladder burdens”) was “dramatic and significant decrease in CFUs”.

As for `CNC(=O)c1cccc(-c2ccc(O[C@H]3O[C@H](COC(C)=O)[C@@H](OC(C)=O)[C@H](OC(C)=O)[C@@H]3OC(C)=O)c(C)c2)c1` [23a, 4′-(2,3,4,6-Tetra-O-acetyl-α-D-mannopyranosyloxy)-N,3′-dimethyl-[1,1′biphenyl]-3-carboxamide], the “change in bladder burdens” value with UTI89KAN (UPEC) [2] (setting [5]) was “similar, but statistically significant, decrease in bladder burdens”. In addition, the “efficacy compared to 23 as prophylaxis therapy” value in the experiment on UTI89KAN (UPEC) [3] is “improved efficacy compared to 23”.

In the case of `CNC(=O)c1cccc(-c2ccc(O[C@H]3O[C@H](COP(=O)(O)O)[C@@H](O)[C@H](O)[C@@H]3O)c(C)c2)c1` [23b, 4′-(6-Dihydrogen Phosphate-α-D-mannopyranosyloxy)-N,3′-dimethyl-[1,1′biphenyl]-3-carboxamide], in the experiment with UTI89KAN (UPEC) [3], the “efficacy compared to 23 as prophylaxis therapy” value was “improved efficacy compared to 23”.

With `CNC(=O)c1cccc(-c2ccc(O[C@H]3O[C@H](COC(=O)CN(C)C)[C@@H](O)[C@H](O)[C@@H]3O)c(C)c2)c1` [23c, 4′-[6-O-(N,N-Dimethylaminoacetyl)-α-D-mannopyranosyloxy]-N,3′-dimethyl-[1,1′biphenyl]-3-carboxamide], the “efficacy compared to 23 as prophylaxis therapy” value with UTI89KAN (UPEC) [3] is “did not show enhanced efficacy”.

For the compound `COC(=O)c1cccc(-c2ccc(N[C@H]3O[C@H](CO)[C@@H](O)[C@H](O)[C@@H]3O)cc2)c1` [compound 2, 4′-(α-D-Mannopyranosylamino)-[1,1′biphenyl]-3-carboxylic Acid Methyl Ester], the “binding affinity to FimH relative to 1” value in experiment [4] is “equivalent binding affinity to FimH”.

On to `COC(=O)c1cccc(-c2ccc(S[C@H]3O[C@H](CO)[C@@H](O)[C@H](O)[C@@H]3O)cc2)c1` [compound 3, 4′-(α-D-Mannopyranosylthio)-[1,1′biphenyl]-3-carboxylic Acid Methyl Ester], for which, in experiment [4], the “binding affinity to FimH relative to 1” value is “equivalent binding affinity to FimH”.

For `CNC(=O)c1cccc(-c2ccc(C[C@H]3O[C@H](CO)[C@@H](O)[C@H](O)[C@@H]3O)c(C)c2)c1` [compound 22, 4′-[(α-D-Mannopyranosyl)methyl]-N,3′-dimethyl-[1,1′biphenyl]-3-carboxamide], in experiment [1] (comparator 23), the “fold decrease in activity relative to 23” value came to 30 fold.

On to `CNC(=O)c1cc(C(=O)NC)cc(-c2ccc(O[C@H]3O[C@H](CO)[C@@H](O)[C@H](O)[C@@H]3O)c(C)c2)c1` [compound 24], for which the “change in bladder burdens” value with UTI89KAN (UPEC) [2] (setting [5]) is recorded as “noticeable, but not significant, decrease in bladder burdens”. Moreover, in the experiment with UTI89KAN (UPEC) [2] (50 mg/kg oral), the “bladder burden at 6 h” value was 10^4 CFUs and the “bladder burden at 12 hours (geometric mean)” value is on record as 10^5. Also, in the experiment on UTI89KAN (UPEC) [2] (50 mg/kg oral, from 10^7 CFUs at 0 h), the “bladder burden 2 h postdosing” value is on record as “approximately 10^5 CFUs”. Moreover, the “fold more potent than 23 in HA assay” value in experiment [1] (comparator 23) is reported as 4 fold.

Source of the values: paper PMC5087331 (Journal of Medicinal Chemistry, 2016).
